Results from ChEMBL document CHEMBL4152271, “Polypharmacological profile of 1,2-dihydro-2-oxo-pyridine-3-carboxamides in the endocannabinoid system” (Eur J Med Chem, 2018).
Activity calls are given as the source filed them. No cut-off for these calls is given here.

Key:
[1] = biological target: T1, Monoglyceride lipase (Homo sapiens, UniProt Q99685); test: Inhibition of MAGL in human U937 cells using 2-OG containing […] as substrate preincubated for 30 mins followed by substrate addition and measured after 15 mins by liquid scintillation spectroscopic method; assay type: cell-based
T1 sequence (Q99685 whole entry): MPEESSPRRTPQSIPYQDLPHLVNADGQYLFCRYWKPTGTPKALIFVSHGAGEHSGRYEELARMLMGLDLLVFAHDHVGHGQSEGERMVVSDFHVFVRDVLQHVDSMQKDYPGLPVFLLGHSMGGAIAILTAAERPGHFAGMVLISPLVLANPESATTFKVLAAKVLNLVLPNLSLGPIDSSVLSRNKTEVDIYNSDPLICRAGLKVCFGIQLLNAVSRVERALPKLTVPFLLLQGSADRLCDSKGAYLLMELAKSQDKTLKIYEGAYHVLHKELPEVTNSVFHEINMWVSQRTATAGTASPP
How it was run: (§1)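 U937 cell homogenate (100 µg) in 10 mM Tris-HCl, 1 mM EDTA, pH 8, 0.1% fatty acid-free BSA. Compound at 10 µM screening concentration, 30 min at 37 °C. FAAH: 100 nM AEA with 1 nM [³H]AEA tracer. MAGL: 1 µM 2-OG with 1 nM tritiated tracer. Both 15 min at 37 °C, stopped with CHCl₃:MeOH (1:1), aqueous phase counted.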

[2] = biological target: T2, Cannabinoid receptor 1 (Homo sapiens, UniProt P21554); test: Displacement of [3H]-CP55940 from human CB1 receptor expressed in CHO cell membranes after 90 mins
[3] = biological target: T3, Cannabinoid receptor 2 (Homo sapiens, UniProt P34972); test: Displacement of [3H]-CP55940 from human CB2 receptor expressed in CHO cell membranes after 90 mins
How it was run: (§2)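 Membranes expressing hCB1 or hCB2 (stably transfected CHO) in 50 mM Tris-HCl, 2.5 mM EDTA, 5 mM MgCl₂, 0.5% fatty acid-free BSA, pH 7.4. Nonspecific binding with 10 µM […]. GF/B filtration, radioactivity counted, Ki derived. Mean ± SD, at least 3 experiments in triplicate.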

[4] = species: Homo sapiens; test: Selectivity ratio of Ki for human CB1 receptor to Ki for human CB2 receptor
How it was run: as §2, with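 “7.4. Incubated with compound and 0.5 nM [³H]CP55,940 for 90 min at 30 °C.” for “7.4.”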

[5] = biological target: T2, Cannabinoid receptor 1; test: Agonist activity at human CB1 receptor expressed in CHO cell membranes after 90 mins by [35S]GTPgammaS binding assay; assay type: functional, cell-based
[6] = biological target: T3, Cannabinoid receptor 2; test: Agonist activity at human CB2 receptor expressed in CHO cell membranes after 90 mins by [35S]GTPgammaS binding assay; assay type: functional
How it was run: (§3)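 Membranes (5 µg) of hCB2-expressing cells in 50 mM Tris-HCl, 3 mM MgCl₂, 0.2 mM EDTA, 100 mM NaCl, 0.5% fatty acid-free BSA, pH 7.4, with 10 µM GDP and 0.1 nM [³⁵S]GTPγS. Kept on ice, started by vehicle or compound, 90 min at 30 °C. Nonspecific binding with 10 µM GTPγS. Filtered on GF/B, radioactivity counted. At least three experiments in triplicate, mean ± SD.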

[7] = biological target: T3, Cannabinoid receptor 2; test: Agonist activity at human CB2 receptor expressed in CHO cell membranes after 90 mins by [35S]GTPgammaS binding assay relative to control; assay type: functional; how it was run: as §3
[8] = biological target: T4, Fatty-acid amide hydrolase 1 (Homo sapiens, UniProt O00519); test: Inhibition of FAAH in human U937 cells using AEA containing [ethanolamine-1-3H]AEA as substrate preincubated for 30 mins followed by substrate addition and measured after 15 mins by liquid scintillation spectroscopic method; assay type: cell-based; how it was run: as §1
T4 sequence (O00519 whole entry): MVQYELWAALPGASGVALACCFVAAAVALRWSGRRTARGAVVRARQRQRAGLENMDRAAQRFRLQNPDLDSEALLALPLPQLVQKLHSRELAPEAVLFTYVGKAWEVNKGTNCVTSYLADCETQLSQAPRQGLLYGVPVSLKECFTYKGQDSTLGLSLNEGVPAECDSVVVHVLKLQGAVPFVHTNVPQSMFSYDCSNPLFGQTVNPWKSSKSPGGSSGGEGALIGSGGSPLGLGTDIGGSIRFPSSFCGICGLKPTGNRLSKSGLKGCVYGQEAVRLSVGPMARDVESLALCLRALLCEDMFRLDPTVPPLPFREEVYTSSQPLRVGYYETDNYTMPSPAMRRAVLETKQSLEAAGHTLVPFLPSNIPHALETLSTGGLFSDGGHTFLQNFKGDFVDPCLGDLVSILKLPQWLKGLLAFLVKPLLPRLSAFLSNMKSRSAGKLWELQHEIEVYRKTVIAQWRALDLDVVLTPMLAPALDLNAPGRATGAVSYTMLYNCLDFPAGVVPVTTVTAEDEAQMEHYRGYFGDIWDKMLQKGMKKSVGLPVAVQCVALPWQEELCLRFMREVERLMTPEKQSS

[9] = biological target: T5, Monoacylglycerol lipase ABHD6 (Homo sapiens, UniProt Q9BV23); test: Inhibition of human ABHD6 expressed in HEK293 cells using 2-OG as substrate preincubated for 30 mins followed by substrate addition and measured after 5 mins by liquid scintillation spectroscopic method; assay type: cell-based
T5 sequence (Q9BV23 whole entry): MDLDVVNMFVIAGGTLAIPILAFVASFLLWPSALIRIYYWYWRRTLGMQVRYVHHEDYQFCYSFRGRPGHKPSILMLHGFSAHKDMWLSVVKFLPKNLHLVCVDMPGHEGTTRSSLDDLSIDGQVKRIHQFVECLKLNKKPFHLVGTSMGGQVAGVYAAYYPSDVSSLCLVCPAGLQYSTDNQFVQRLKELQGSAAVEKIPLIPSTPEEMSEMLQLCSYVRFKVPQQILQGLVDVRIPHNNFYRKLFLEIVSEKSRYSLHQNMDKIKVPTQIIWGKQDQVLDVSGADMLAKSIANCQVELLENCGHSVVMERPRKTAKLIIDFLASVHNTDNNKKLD
How it was run: (§4)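 Homogenate (40 µg) of HEK293 cells stably transfected with hABHD6 or hABHD12, compound preincubated 30 min at 37 °C in […], 0.1% BSA, pH 7.6. DMSO vehicle; WWL70 10 µM or THL 20 µM as positive controls. 10 µM 2-OG added for 5 min at 37 °C, stopped with CHCl₃:MeOH. Aqueous phase counted; no-enzyme blanks and non-transfected HEK293 hydrolysis subtracted.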

[10] = biological target: T6, Lysophosphatidylserine lipase ABHD12 (Homo sapiens, UniProt Q8N2K0); test: Inhibition of human ABHD12 expressed in HEK293 cells using 2-OG as substrate preincubated for 30 mins followed by substrate addition and measured after 5 mins by liquid scintillation spectroscopic method; assay type: cell-based; how it was run: as §4
T6 sequence (Q8N2K0 whole entry): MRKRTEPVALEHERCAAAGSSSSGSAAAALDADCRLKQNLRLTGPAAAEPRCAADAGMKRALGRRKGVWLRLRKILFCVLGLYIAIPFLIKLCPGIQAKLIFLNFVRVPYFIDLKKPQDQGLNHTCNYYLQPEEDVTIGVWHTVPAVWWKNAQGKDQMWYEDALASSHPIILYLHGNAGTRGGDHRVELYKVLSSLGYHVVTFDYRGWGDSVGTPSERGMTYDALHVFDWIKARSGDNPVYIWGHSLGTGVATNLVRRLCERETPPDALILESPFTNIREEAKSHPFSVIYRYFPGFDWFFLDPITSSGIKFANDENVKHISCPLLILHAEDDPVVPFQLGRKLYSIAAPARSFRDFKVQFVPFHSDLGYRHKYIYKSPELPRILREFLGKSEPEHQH

[11] = tested on: U-937; test: Inhibition of [ethanolamine-1-3H]AEA/unlabeled AEA uptake in human U937 cells preincubated for 15 mins followed by [ethanolamine-1-3H]AEA/unlabeled AEA addition and measured after 15 mins by scintillation counting method; assay type: functional, cell-based
How it was run: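 Intact U937 cells (0.5x10⁶ per sample) in RPMI, preincubated with compound for 15 min at 37 °C. Then 1 nM [ethanolamine-1-³H]AEA plus unlabeled AEA (final 100 nM) added for 15 min. Stopped by rapid filtration and ice-cold PBS/1% BSA washes, radioactivity counted. At least three experiments in triplicate, mean ± SD.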

[12] = tested on: U-937; test: Cytotoxicity against human U937 cells assessed as decrease in cell viability at 0.6 to 40 uM after 48 hrs by MTT assay; assay type: functional, cell-based
How it was run: (§5)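 U251MG (EMEM, 10% FBS) or U937 (RPMI 1640, 10% FBS) cells plated at 4x10³/well for 24h, then exposed to compounds (0–40 µM) for 48 h at 37°C. MTT reduction, formazan read at 595 nm. Viability as % of untreated control. Five independent experiments in triplicate, mean ± SD, ANOVA with Bonferroni.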

[13] = tested on: U-251; test: Cytotoxicity against human U251MG cells assessed as decrease in cell viability at 0.6 to 40 uM after 48 hrs by MTT assay; assay type: functional, cell-based; how it was run: as §5

T2 sequence (P21554 whole entry): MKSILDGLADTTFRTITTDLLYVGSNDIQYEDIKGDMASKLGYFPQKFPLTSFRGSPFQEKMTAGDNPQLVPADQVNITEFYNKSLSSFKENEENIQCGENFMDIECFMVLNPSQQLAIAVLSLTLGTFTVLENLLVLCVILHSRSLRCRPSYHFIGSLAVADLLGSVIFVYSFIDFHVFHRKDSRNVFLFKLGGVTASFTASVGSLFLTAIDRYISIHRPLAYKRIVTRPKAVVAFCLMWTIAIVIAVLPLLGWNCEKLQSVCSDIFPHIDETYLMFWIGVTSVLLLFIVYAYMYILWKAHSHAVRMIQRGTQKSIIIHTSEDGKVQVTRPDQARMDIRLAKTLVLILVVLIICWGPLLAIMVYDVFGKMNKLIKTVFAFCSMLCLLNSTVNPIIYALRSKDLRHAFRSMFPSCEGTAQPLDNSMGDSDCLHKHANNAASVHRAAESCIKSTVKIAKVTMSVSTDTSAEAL
T3 sequence (P34972 whole entry): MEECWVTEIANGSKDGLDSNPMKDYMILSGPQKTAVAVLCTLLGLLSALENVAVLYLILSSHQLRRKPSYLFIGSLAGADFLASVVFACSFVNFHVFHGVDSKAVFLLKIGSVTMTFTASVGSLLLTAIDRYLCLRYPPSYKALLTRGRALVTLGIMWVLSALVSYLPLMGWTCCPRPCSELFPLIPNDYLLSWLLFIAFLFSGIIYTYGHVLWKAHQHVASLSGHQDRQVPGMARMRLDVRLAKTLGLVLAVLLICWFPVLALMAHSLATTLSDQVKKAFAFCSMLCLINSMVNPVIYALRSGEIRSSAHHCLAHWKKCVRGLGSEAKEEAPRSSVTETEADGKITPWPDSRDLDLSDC

| SMILES | IC50 [1] | Ki [2] | Ki [3] | Ratio Ki [4] | EC50 [5] | EC50 [6] | Emax [7] | IC50 [8] | IC50 [9] | IC50 [10] | IC50 [11] | Activity [12] | Activity [13] |
| --- | --- | --- | --- | --- | --- | --- | --- | --- | --- | --- | --- | --- | --- |
| Cc1ccn(Cc2ccc(F)cc2)c(=O)c1C(=O)NC1CCCCCC1 | > 10 µM | 0.0117 µM | 0.0059 µM | 2 to 54 | 0.069 µM | 0.0019 µM | 128% | 8.8 µM | > 10 µM | > 10 µM | 1.8 µM | Active | inactive |
| O=C(NC1CCCCCC1)c1c(-c2ccccc2)ccn(Cc2ccc(F)cc2)c1=O | > 10 µM | > 10 µM | 0.187 µM | 2 to 54 | – | 0.501 µM | 134% | > 10 µM | > 10 µM | > 10 µM | > 10 µM | Active | inactive |
| COc1ccc(-c2cc(C(=O)NC3CCCCCC3)c(=O)n(Cc3ccc(F)cc3)c2)cc1 | – | – | – | – | – | – | – | – | – | – | – | Active | inactive |
| COc1ccc(-c2ccn(Cc3ccc(F)cc3)c(=O)c2C(=O)NC2CCCCCC2)cc1 | > 10 µM | > 10 µM | > 10 µM | 2 to 54 | – | – | – | > 10 µM | > 10 µM | > 10 µM | > 10 µM | – | – |
| O=C(NC1CCCCCC1)c1c(-c2ccccc2)c(-c2ccccc2)cn(Cc2ccc(F)cc2)c1=O | > 10 µM | > 10 µM | > 10 µM | 2 to 54 | – | – | – | > 10 µM | > 10 µM | > 10 µM | > 10 µM | – | – |
| COc1ccc(C(=O)c2c(C)n(CCN3CCOCC3)c3cc(I)ccc23)cc1 | – | – | – | – | – | 0.167 µM | 35% | – | – | – | – | – | – |
| CCCCCCC(C)(C)c1ccc([C@@H]2C[C@H](O)CC[C@H]2CCCO)c(O)c1 | – | – | – | – | – | – | 196% | – | – | – | – | – | – |
| O=C(NC1CCCCCC1)c1c(-c2ccccc2)c(Br)cn(Cc2ccc(F)cc2)c1=O | > 10 µM | > 10 µM | 0.437 µM | 2 to 54 | – | 0.316 µM | 176% | > 10 µM | 3 µM | > 10 µM | > 10 µM | – | – |
| COc1ccc(-c2cn(Cc3ccc(F)cc3)c(=O)c(C(=O)NC3CCCCCC3)c2-c2ccccc2)cc1 | > 10 µM | > 10 µM | > 10 µM | 2 to 54 | – | – | – | > 10 µM | > 10 µM | > 10 µM | > 10 µM | – | – |
| COc1ccc(-c2c(Br)cn(Cc3ccc(F)cc3)c(=O)c2C(=O)NC2CCCCCC2)cc1 | > 10 µM | > 10 µM | > 10 µM | 2 to 54 | – | – | – | > 10 µM | > 10 µM | > 10 µM | > 10 µM | – | – |
| Cc1ccnc(OCc2ccc(F)cc2)c1C(=O)NC1CCCCCC1 | > 10 µM | 0.131 µM | 0.0463 µM | 2 to 54 | 0.229 µM | 0.031 µM | 127% | > 10 µM | > 10 µM | > 10 µM | 0.58 µM | Active | inactive |
| Cc1c(-c2ccccc2)cn(Cc2ccc(F)cc2)c(=O)c1C(=O)NC1CCCCCC1 | > 10 µM | 0.0231 µM | 0.0069 µM | 2 to 54 | 0.237 µM | 0.012 µM | 39% | 0.07 µM | > 10 µM | 2.5 µM | – | Active | inactive |
